This is an account of results in ChEMBL document CHEMBL1123896 (J Med Chem, 1987).

Data set [1] in a line: Apparent lipophilicity (log kw) at pH 7.5. The conditions noted are these: buffer. It is filed as physicochemical. The gist of the method:
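Measured at pH 7.5 by RP-HPLC. Capacity factors were extrapolated to 0% methanol, and the resulting log kw was taken as apparent lipophilicity. Values that could not be measured were estimated from derived fragmental values.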

Data set [2] can be described thus: Selectivity pIC50 (sigma)-pIC50(D2).
In data set [3] the target is D(2) dopamine receptor (Rattus norvegicus) (UniProt P61169). As to the kind of experiment: Eudisimic index was determined for the compound against Dopamine receptor D2. Summed up: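 Eudismic index is the log of the eutomer/distomer affinity ratio, calculated as pIC50(eutomer) − pIC50(distomer) for each enantiomer pair. The pIC50 values come from displacement of specific [3H]spiperone binding at the dopamine D2 receptor.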

The target in data set [4] is Sigma non-opioid intracellular receptor 1 (Rattus norvegicus) (UniProt Q9R0C9). The data set is described as follows: Eudisimic index was determined for the compound against sigma receptor. Summed up:
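Eudismic index is the log of the eutomer/distomer affinity ratio, calculated as pIC50(eutomer) − pIC50(distomer) for each enantiomer pair, using σ-receptor binding pIC50 values.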

Data set [5] has as its target D(2) dopamine receptor (Rattus norvegicus, UniProt P61169). The data set is described as follows: Binding affinity for dopamine receptor D2 was evaluated by the ability to displace [3H]spiperone.
In data set [6] the target is Sigma non-opioid intracellular receptor 1 (Rattus norvegicus, UniProt Q9R0C9). The data set is described as follows: Binding affinity against sigma receptor.
In data set [7] the target is D(2) dopamine receptor (Rattus norvegicus) (UniProt P61169).

Sequence of D(2) dopamine receptor (Rattus norvegicus) (P61169 whole entry): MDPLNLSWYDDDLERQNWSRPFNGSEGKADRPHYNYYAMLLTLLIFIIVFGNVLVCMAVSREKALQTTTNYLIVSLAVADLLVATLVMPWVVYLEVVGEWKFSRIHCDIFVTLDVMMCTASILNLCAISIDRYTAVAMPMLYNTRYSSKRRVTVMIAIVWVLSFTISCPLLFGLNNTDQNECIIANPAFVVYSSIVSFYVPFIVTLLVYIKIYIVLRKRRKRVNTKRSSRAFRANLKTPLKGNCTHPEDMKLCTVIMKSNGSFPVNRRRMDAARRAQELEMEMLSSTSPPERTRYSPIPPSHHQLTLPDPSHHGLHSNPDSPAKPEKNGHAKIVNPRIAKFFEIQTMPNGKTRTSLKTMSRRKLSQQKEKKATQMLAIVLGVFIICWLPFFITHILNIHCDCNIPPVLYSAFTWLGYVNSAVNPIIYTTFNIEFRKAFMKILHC
Sequence of Sigma non-opioid intracellular receptor 1 (Rattus norvegicus) (Q9R0C9 whole entry): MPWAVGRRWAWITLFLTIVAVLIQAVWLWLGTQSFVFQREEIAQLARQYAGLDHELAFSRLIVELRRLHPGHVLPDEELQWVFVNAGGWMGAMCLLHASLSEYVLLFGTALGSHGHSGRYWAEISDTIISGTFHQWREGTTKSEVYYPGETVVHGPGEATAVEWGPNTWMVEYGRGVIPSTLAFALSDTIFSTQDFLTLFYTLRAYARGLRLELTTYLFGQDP
Sequence of D(2) dopamine receptor (P61169 whole entry): as the sequence (P61169 whole entry) above
Sequence of Sigma non-opioid intracellular receptor 1 (Q9R0C9 whole entry): as the sequence (Q9R0C9 whole entry) above

Regarding `CCCN1CCC[C@@H](c2cccc(O)c2)C1` [PRECLAMOL], the Log kw in data set [1] is listed as 1.05.

With `Oc1cccc([C@H]2CCCNC2)c1`, the Log kw in data set [1] came to 0.41. Also, in data set [2], the Selectivity is -1.02. Also, the figures for the EI in data set [3] and in data set [4] were 0.6 and 0.53, respectively.

`CN1CCC[C@H](c2cccc(O)c2)C1`: the Log kw in data set [1] is 0.96. The EI is 0.32 in data set [3] and 0.71 in data set [4].

`Oc1cccc([C@@H]2CCCNC2)c1`: the Log kw in data set [1] worked out at 0.41. The compound further showed a Selectivity in data set [2] of -0.95.

As to `CC(C)N1CCC[C@@H](c2cccc(O)c2)C1`, the Log kw in data set [1] was determined as 0.84. The compound also displayed a Selectivity in data set [2] of 0.23.

Take `Oc1cccc([C@@H]2CCCN(CCc3ccccc3)C2)c1`: the Log kw in data set [1] stood at 2.27. The compound further returned a Selectivity in data set [2] of 0.44.

Broadly, the IC50 is the point on the concentration scale where inhibition reaches its midpoint. As to `CN1CCC[C@@H](c2cccc(O)c2)C1`, in data set [1], the Log kw is 0.94. Further, the IC50 in data set [5] was 1.95 µM; in data set [6] it was 1.91 µM. The compound further registered a Selectivity in data set [2] of 0.01.

`CCCCN1CCC[C@H](c2cccc(O)c2)C1`: the Log kw in data set [1] is recorded as 1.41. Besides, the EI in data set [3] turned out to be 0.99; in data set [4], 0.54.

`CCN1CCC[C@H](c2cccc(O)c2)C1`: in data set [1], the Log kw turned out to be 0.84.

On to `Oc1cccc([C@H]2CCCN(CCc3ccccc3)C2)c1`, for which the Log kw in data set [1] is listed as 2.27. The results for the EI in data set [3] and in data set [4] were 1.45 and 0.3, respectively.

As for `CCCN1CCC[C@H](c2cccc(O)c2)C1`, the Log kw in data set [1] amounted to 1.05. The EI turned out to be 0.61 in data set [3] and 0.71 in data set [4].

Consider `CCN1CCC[C@@H](c2cccc(O)c2)C1`, for which, in data set [1], the Log kw is listed as 0.84.

With `CCCCN1CCC[C@@H](c2cccc(O)c2)C1`, in data set [1], the Log kw turned out to be 1.41. The compound further yielded a Selectivity in data set [2] of 0.95.

Take `CC(C)N1CCC[C@H](c2cccc(O)c2)C1`: the Log kw in data set [1] amounted to 0.84. Also, the EI came out at 0.07 in data set [7] and 1.53 in data set [3].
